In ChEMBL document CHEMBL4513216, “Probing the Open Global Health Chemical Diversity Library for Multistage-Active Starting Points for Next-Generation Antimalarials” (ACS Infect Dis, 2020):

Assay: Toxicity liver stage against HepG2, at 10uM
Format: cell-based
Set-up: test concentration 10 uM, cell line HepG2-A16-CD81EGFP
Settings: human, HepG2-A16-CD81EGFP cells; read-out: INHIBITION
Procedure, shortened: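 Uninfected HepG2-A16-CD81EGFP cells, 3 × 10^3 per well, 1536-well, plated on prespotted compound at 10 μM final, parasite-free screening media added to match infected plates; puromycin 10 μM positive, DMSO 0.5% negative; run in parallel with 48 h PbLuc assay at 37 °C, 5% CO2; viability by CellTiter-Glo luminescence, normalized to controls.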

**Q.** For CCc1cnc2c(c1Nc1ccc3c(c1)OCO3)c(=O)n(C)c(=O)n2C, which cytotoxicity at 10 µM is on record?
**A.** 9.06%

**Q.** Which cytotoxicity at 10 µM does the source give for CN(C)C(=O)COCC1CN(CC2CCOCC2)Cc2ncn(C)c21 (stereo not given) here?
**A.** 1.03%

**Q.** For CCOc1ccccc1C(=O)Oc1cc(=O)n2cccc(C)c2n1, which cytotoxicity at 10 µM is on record?
**A.** 22.1%

**Q.** With COc1ccccc1C(=O)Nc1c(F)c(C(=O)NC2CCCC2)nn1C as the compound, how does the cytotoxicity at 10 µM read?
**A.** -10.8%

**Q.** With CCS(=O)(=O)NCCCn1ncc2c(C)cccc21 as the compound, how does the cytotoxicity at 10 µM read?
**A.** 6.8%

**Q.** For O=C1CN([C@@H]2CC[C@@H](NS(=O)(=O)c3ccccc3)[C@H]2O)CCN1, which cytotoxicity at 10 µM is on record?
**A.** 7.41%

**Q.** For CCNC(=O)C1(Cc2cc(-c3ccccc3)no2)CCCN(C(C)C)C1 (stereo not given), which cytotoxicity at 10 µM is on record?
**A.** 1.62%

**Q.** Which cytotoxicity at 10 µM does the source give for O=C(c1ccc2[nH]nnc2c1)N1C[C@H](O)[C@]2(CCCO2)C1 here?
**A.** 3.42%

**Q.** For CCN(Cc1cccnc1)CC1(C)Cc2c(N)nc(N)nc2O1 (stereo not given), which cytotoxicity at 10 µM is on record?
**A.** 0.705%

**Q.** Which cytotoxicity at 10 µM does the source give for CC(C)(C)OC(=O)N[C@@H]1C[C@@H](O)CN(C(=O)c2cccc(F)c2)C[C@H]1O here?
**A.** 0.187%

**Q.** With Cc1cncnc1C1CCN(CC2CC2)CC1 as the compound, how does the cytotoxicity at 10 µM read?
**A.** -1.06%

**Q.** For NC(=O)c1cn[nH]c1C1CCCN1C(=O)c1cnccn1 (stereo not given), which cytotoxicity at 10 µM is on record?
**A.** -6.17%

**Q.** For Cc1nc(CN2CCN(CC(O)CN3CCOCC3)CC2)oc1C (stereo not given), which cytotoxicity at 10 µM is on record?
**A.** 5.92%

**Q.** For O=C1NCCCCC1NC(=O)C1(c2ccccc2)CCOCC1 (stereo not given), which cytotoxicity at 10 µM is on record?
**A.** -14.2%

**Q.** Which cytotoxicity at 10 µM does the source give for O=C(NS(=O)(=O)c1cccc(C(F)(F)F)c1)c1cnsn1 here?
**A.** -2.98%

**Q.** With CCOc1ccc(Cl)cc1CCNC(=O)Cn1nc(C)ccc1=O as the compound, how does the cytotoxicity at 10 µM read?
**A.** -3.91%

**Q.** Which cytotoxicity at 10 µM does the source give for O=C(CCn1ccnn1)N1CCCC(n2cncn2)C1 (stereo not given) here?
**A.** -1.26%

**Q.** For COC1CCN(c2ccc(F)cc2CN(C)S(C)(=O)=O)CC1, which cytotoxicity at 10 µM is on record?
**A.** -12.5%

**Q.** With Fc1ccc(C2(NCc3ccccc3)CCOCC2)cc1 as the compound, how does the cytotoxicity at 10 µM read?
**A.** -9.91%

**Q.** Which cytotoxicity at 10 µM does the source give for Cc1cc(NCCC(=O)NC2CCCC2)nc(-c2ccncc2)n1 here?
**A.** 2.25%

**Q.** For O=C(NCCNC(=O)C1CC1)c1cnc(-c2ccccc2)nc1, which cytotoxicity at 10 µM is on record?
**A.** 12.3%

**Q.** For O=C(CCCc1ccccn1)NCC(O)c1ccccc1Cl (stereo not given), which cytotoxicity at 10 µM is on record?
**A.** -9.08%

**Q.** For Cc1cccc(N(CCC(N)=O)CC(=O)Nc2cc(Cl)ccc2Cl)c1, which cytotoxicity at 10 µM is on record?
**A.** 11.3%

**Q.** For Cc1ccc(C(=O)NCCCn2cncn2)c(=O)[nH]1, which cytotoxicity at 10 µM is on record?
**A.** -14.4%

**Q.** With CC(C)c1nc(/C=C/c2cnn(-c3ccc(Cl)cc3)c2)ncc1C(=O)O as the compound, how does the cytotoxicity at 10 µM read?
**A.** -6.21%

**Q.** With c1cnn(CCNCc2cnc(N3CCOCC3)nc2)c1 as the compound, how does the cytotoxicity at 10 µM read?
**A.** -1.73%

**Q.** For CC(C(=O)Nc1cccc(Cl)c1)N1CCN(Cc2ncc[nH]2)CC1 (stereo not given), which cytotoxicity at 10 µM is on record?
**A.** -8.64%

**Q.** For O=C(NCC1(O)CCC1)c1cccc(-n2cccn2)c1, which cytotoxicity at 10 µM is on record?
**A.** -2.44%

**Q.** For COc1ccc(OC)c(CN(C)c2nc3c(cnn3C)c(=O)[nH]2)c1, which cytotoxicity at 10 µM is on record?
**A.** 59.5%

**Q.** For Cc1nc(CN2C(=O)CC[C@H]3[C@@H]2CCN3C(=O)c2ccsc2)cs1, which cytotoxicity at 10 µM is on record?
**A.** 1.8%

**Q.** With Cc1nccn1Cc1nnc(C2CCCN(c3ncccn3)C2)n1C (stereo not given) as the compound, how does the cytotoxicity at 10 µM read?
**A.** -3.09%

**Q.** With CC1=C(CCN2CC[C@@H](N3CCC(O)CC3)[C@H](O)C2)C(C)(C)CCC1 as the compound, how does the cytotoxicity at 10 µM read?
**A.** -4.42%

**Q.** With CCn1ccnc1CN(C)c1cc(C2CCCNC2)nc(C)n1 (stereo not given) as the compound, how does the cytotoxicity at 10 µM read?
**A.** -2.48%

**Q.** Which cytotoxicity at 10 µM does the source give for COC1CCCOC12CCN(C(=O)NCc1ccco1)CC2 (stereo not given) here?
**A.** -15.3%

**Q.** With OC1(CNCCc2csc(-c3cccnc3)n2)CCNC1 (stereo not given) as the compound, how does the cytotoxicity at 10 µM read?
**A.** 2.76%

**Q.** Which cytotoxicity at 10 µM does the source give for CC[C@@H](c1ccccc1)n1c(CN)n[nH]c1=O here?
**A.** -4.34%

**Q.** Which cytotoxicity at 10 µM does the source give for Cc1nn(C)c(C)c1-c1ccnc(N(C)Cc2noc(C(C)C)n2)n1 here?
**A.** 26.4%

**Q.** For COc1ccc(CC2(CO)CCN(c3cc(C(N)=O)ccn3)CC2)cc1, which cytotoxicity at 10 µM is on record?
**A.** -2.41%

**Q.** For COc1ccc(OCCN2CCCN(Cc3noc(C)n3)CC2)cc1, which cytotoxicity at 10 µM is on record?
**A.** -6.12%

**Q.** For CC(C)Oc1ccc(C(=O)N2CCCC2c2cnn(C)c2)cn1 (stereo not given), which cytotoxicity at 10 µM is on record?
**A.** -6.37%

**Q.** With CN(CC(=O)Nc1ccncc1)C1CCCN(c2cccnn2)C1 (stereo not given) as the compound, how does the cytotoxicity at 10 µM read?
**A.** -3.44%

**Q.** Which cytotoxicity at 10 µM does the source give for CCc1nc2n(n1)CC(NCc1nc(-c3ccccn3)no1)CC2 (stereo not given) here?
**A.** -3.45%

**Q.** For CC(C)(C)c1nc(CN2CCCC(Cn3cncn3)C2)no1 (stereo not given), which cytotoxicity at 10 µM is on record?
**A.** -0.0792%

**Q.** For Cc1nc(NC(=O)C2(C)CN(C)CCO2)sc1C (stereo not given), which cytotoxicity at 10 µM is on record?
**A.** 2.44%

**Q.** Which cytotoxicity at 10 µM does the source give for CN1C[C@@H](C(=O)N(C)C)[C@@]2(CCc3ccccc3C(=O)N2)C1 here?
**A.** 1.2%
